Activity calls are given as the source filed them.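 How the source made its calls, unless noted: active means GFP response above 150% of the DMSO level; inconclusive means fewer than 70 events counted for a yeast strain; inactive means the rest.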
Key:
[1] = RPL19A-GFP modulators, yeast TOR pathway, confirmation, cell-based, S. cerevisiae, flow cytometry, cherry picks, mother/daughter gates (AID 2270;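 active means GFP response below 50% of the DMSO control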); conditions: S. cerevisiae RPL19A-GFP strain, 3 h, at 10 µM, stronger effect = lower value, 100 = same GFP as DMSO wells
[2] = LAP4-GFP expression modulators in yeast, confirmation, cell-based, cherry picks, flow cytometry, mother/daughter gates (AID 2271;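 active means GFP response above 150% of the DMSO control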;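 further: ratio of sample to DMSO plate mean so 100% equals DMSO level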); conditions: S. cerevisiae LAP4-GFP strain, 3 h, at 10 µM, stronger effect = higher value, 100 means same as DMSO control
How it was run: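 System: GFP-fusion yeast strain | Input: Yeast cells seeded at OD600 of 0.2 | Technique: HT flow cytometry, GFP fluorescence channel | Read-out: % GFP response vs DMSO | Dosing: Single test-compound dose, 10 µM final | Controls: Positive rapamycin (400 ng/mL), negative DMSO | Times: 3 h treatment at 30 °C with rotation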

[3] = modulators of MEP2-GFP levels in yeast, confirmation, S. cerevisiae, flow cytometry GFP, cherry picks (AID 2272;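 active means GFP response above 150% of the DMSO control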;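 further: ratio of well signal to plate DMSO mean so 100% equals DMSO level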); conditions: S. cerevisiae MEP2-GFP strain, 3 h, at 10 µM, stronger effect = higher value
[4] = AGP1-GFP expression modulators, hit retest, confirmation, cell-based, flow cytometry, S. cerevisiae, cherry picks (AID 2273);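 further: median GFP channel fluorescence over the whole cell population gate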; conditions: S. cerevisiae AGP1-GFP strain, 3 h, at 10 µM
[5] = modulators of CIT2-GFP expression in yeast, confirmation, S. cerevisiae, GFP fusion, cherry picks, mother/daughter gates (AID 2274); conditions: S. cerevisiae CIT2-GFP strain, flow cytometry, 3 h, at 10 µM, stronger effect = higher value
[6] = measured here: daughter cell gate
[7] = measured here: mother cell gate
[8] = measured here: daughter cell gate response
[9] = measured here: mother cell gate response

| SMILES | GFP response vs DMSO [1] | GFP response vs DMSO [1, 6] | GFP response vs DMSO [1, 7] | GFP response relative to DMSO [2] | GFP response relative to DMSO [2, 8] | GFP response relative to DMSO [2, 9] | GFP response vs DMSO [3] | GFP response, % of DMSO [4] | GFP response, % of DMSO [5] | GFP response, % of DMSO [5, 6] | GFP response, % of DMSO [5, 7] |
| --- | --- | --- | --- | --- | --- | --- | --- | --- | --- | --- | --- |
| O=C(Nc1ccc(F)cc1)C1CCCN(c2cnccn2)C1 (configuration not stated) | 102% (inactive) | 101% | 102% | 99.5% (inactive) | 99.1% | 100% | 96.8% (inactive) | 105% (inactive) | 102% (inactive) | 99.2% | 103% |
| Cc1cc(N=Nc2ccccc2C(=O)O)c(C)c(C)c1O | 99.8% (inactive) | 99.4% | 99.3% | 108% (inactive) | 109% | 108% | 114% (inactive) | 98.4% (inactive) | 126% (inactive) | 129% | 125% |
| Cc1nc(Sc2ccc(Cl)cc2)c(C#N)c(C)c1[N+](=O)[O-] | 100% (inactive) | 100% | 98.2% | 91.8% (inactive) | 94.4% | 91.3% | 108% (inactive) | 94.3% (inactive) | 104% (inactive) | 105% | 103% |
| CN1CCN(/N=C/c2c3ccccc3c(Cl)c3ccccc23)CC1 | 94.9% (inactive) | 95% | 94% | 105% (inactive) | 101% | 101% | 105% (inactive) | 99.8% (inactive) | 101% (inactive) | 102% | 95.7% |
| Cc1ccc(-c2ccc(/C=N/NC(N)=S)o2)cc1 | 98.6% (inactive) | 95% | 98.7% | 112% (inactive) | 113% | 115% | 102% (inactive) | 91.9% (inactive) | 97.8% (inactive) | 94.8% | 96.6% |
| CCCn1nc(C(=O)OCC(=O)c2ccc3c(c2)NC(=O)CO3)c2ccccc2c1=O | 97.2% (inactive) | 96.6% | 96.5% | 98.2% (inactive) | 97.5% | 98.4% | 105% (inactive) | 96.3% (inactive) | 100% (inactive) | 97.4% | 101% |
| Cc1nc2ccccc2c(=O)n1/N=C/c1ccc([N+](=O)[O-])o1 | 104% (inactive) | 108% | 104% | 121% (inactive) | 120% | 121% | 116% (inactive) | 102% (inactive) | 121% (inactive) | 128% | 115% |
| NC(=O)C1CCN(C(=S)NCCc2ccccc2)CC1 | 97.3% (inactive) | 99.5% | 97.1% | 91.8% (inactive) | 91.3% | 93.4% | 99.3% (inactive) | 102% (inactive) | 101% (inactive) | 103% | 103% |
| O=[N+]([O-])c1cccc(/C=N/Nc2ncc(Br)cn2)c1 | 90.9% (inactive) | 88.5% | 90.6% | 129% (inactive) | 121% | 132% | 128% (inactive) | 137% (inactive) | 86.1% (inactive) | 86.9% | 83.7% |
| COc1ccccc1CN1C(=O)c2cccc3cccc(c23)C1=O | 100% (inactive) | 100% | 100% | 91.9% (inactive) | 90.7% | 91.6% | 104% (inactive) | 108% (inactive) | 99.3% (inactive) | 100% | 98% |
| COc1ccc(OCC(O)CNC(=O)/C=C/c2cccc([N+](=O)[O-])c2)cc1 (configuration not stated) | 100% (inactive) | 100% | 100% | 104% (inactive) | 102% | 104% | 101% (inactive) | 107% (inactive) | 103% (inactive) | 103% | 104% |
| Cc1ccc2nc(/C(C#N)=C/c3ccc(O)c(O)c3)[nH]c2c1 | 103% (inactive) | 102% | 105% | 123% (inactive) | 110% | 133% | 230% (active) | 102% (inactive) | 128% (inactive) | 114% | 140% |
| COc1ccc(C(=O)C2CCCN(C(=O)c3cccs3)C2)cc1F (configuration not stated) | 102% (inactive) | 101% | 101% | 98.2% (inactive) | 99.1% | 98.4% | 99% (inactive) | 103% (inactive) | 100% (inactive) | 103% | 99.3% |
| Cc1cccc(OCCN2CSC(=S)N(C)C2)c1 | 95.6% (inactive) | 94.4% | 92.7% | 174% (active) | 161% | 167% | 168% (inactive) | 118% (inactive) | 131% (inactive) | 130% | 122% |
| O=C(NC(=S)NNC(=O)c1cnccn1)c1ccc(Cl)cc1 | 103% (inactive) | 95% | 98.2% | 279% (active) | 241% | 260% | 114% (inactive) | 95.7% (inactive) | 106% (inactive) | 105% | 98.2% |
| Cc1ccc(S(=O)(=O)N2CC3CCC2C3)cc1 (configuration not stated) | 101% (inactive) | 100% | 104% | 97.4% (inactive) | 97.2% | 99.3% | 97.8% (inactive) | 97.4% (inactive) | 112% (inactive) | 110% | 114% |
| O=C(/C=C/c1c(F)cccc1Cl)c1ccc(O)cc1 | 94.3% (inactive) | 94% | 94.6% | 144% (inactive) | 137% | 152% | 105% (inactive) | 105% (inactive) | 94.7% (inactive) | 93.7% | 93.7% |
| CC(C(=O)O)n1nc(-c2ccccc2)c2ccccc21 (configuration not stated) | 97.8% (inactive) | 99.6% | 95.3% | 99.5% (inactive) | 101% | 97.3% | 99% (inactive) | 102% (inactive) | 102% (inactive) | 101% | 101% |
| CNc1cc(CSC)nc(SCc2ccc(Cl)cc2Cl)n1 | 93.5% (inactive) | 88.6% | 96.1% | 125% (inactive) | 118% | 131% | 102% (inactive) | 90.4% (inactive) | 88.3% (inactive) | 86.2% | 89% |
| Cc1cccc(OCCCSc2nc3ccc(C)cc3[nH]2)c1 | 92% (inactive) | 89.2% | 92.2% | 124% (inactive) | 115% | 127% | 94.7% (inactive) | 91.6% (inactive) | 79.9% (inactive) | 77.5% | 82.1% |
| CS(=O)(=O)c1sc(C#N)c2c1C(=O)CC(c1ccccc1)C2 (configuration not stated) | 103% (inactive) | 111% | 96.6% | 174% (active) | 168% | 179% | 116% (inactive) | 117% (inactive) | 105% (inactive) | 111% | 95.7% |
| O=C(Nc1ccc(NC(=O)c2cc3ccccc3o2)cc1)c1ccco1 | 100% (inactive) | 97.6% | 101% | 97% (inactive) | 95.9% | 97.3% | 101% (inactive) | 106% (inactive) | 98.8% (inactive) | 99.2% | 98.1% |
| COc1ccc(N=Nc2ccc(O)c3ncccc23)cc1 | 99.5% (inactive) | 100% | 98.8% | 199% (active) | 189% | 200% | 116% (inactive) | 94.5% (inactive) | 109% (inactive) | 113% | 103% |
| Cc1ccc(N2C(=O)C3C4C=CC(CNC(=S)Nc5ccc(F)cc5)(O4)C3C2=O)cc1 (configuration not stated) | 98.4% (inactive) | 99.9% | 97.5% | 102% (inactive) | 103% | 103% | 108% (inactive) | 105% (inactive) | 110% (inactive) | 110% | 110% |
| COc1ccccc1CNc1nc(S(=O)(=O)c2ccccc2)c(Cl)s1 | 97.3% (inactive) | 97.8% | 96.5% | 108% (inactive) | 104% | 109% | 95.2% (inactive) | 105% (inactive) | 97.2% (inactive) | 97.6% | 97.1% |
| O=C1c2ccsc2SCCN1Cc1c(Cl)cccc1Cl | 102% (inactive) | 99.2% | 102% | 98.7% (inactive) | 97.2% | 102% | 93.5% (inactive) | 93.9% (inactive) | 103% (inactive) | 101% | 104% |
| CC(C)c1nnc(NC(=O)c2nc(S(=O)(=O)Cc3ccccc3)ncc2Cl)s1 | 98.5% (inactive) | 101% | 95.4% | 102% (inactive) | 101% | 100% | 106% (inactive) | 102% (inactive) | 100% (inactive) | 99.3% | 99.3% |

Reference: PubChem BioAssay
